NS3 helicase inh – inhibitors of Hepatitis C virus NS3 helicase; actives 0.56% (n = 290,000); inhibition, % at 10.9 µM; NS3 helicase DNA unwinding, Cy5 molecular beacon fluorescence;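 active = inhibition above the mean of all tested compounds plus 3 SD, set per campaign, cut at about 35% in these data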;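 note: 0% = DMSO wells and 100% = thioflavine S control wells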
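System: NS3 helicase fragment of HCV / Schedule: 1 h at 25 °C / Control set: DMSO alone as 0% and 110 µM thioflavine S as 100% / Reagent: Cy5/quencher beacon DNA duplex and ATP to start / Technique: Cy5 fluorescence / Replication: singlicate / Evaluation: % inhibition of end-to-start signal ratio versus controls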
EBNA-1 inhibitor – blocks EBNA-1 binding to DNA; actives 0.34% (n = 300,000); inhibition, % at 14.8 µM; EBNA-1 DNA binding, fluorescence polarization; in the data active = inhibition above about 28%
CTSL1 counter – cathepsin L1 inhibition, PFM18AAP counter-screen. inhibition, % at 5.96 µM. actives 0.49% (n = 300,000). recombinant F. hepatica cathepsin L1, Z-Leu-Arg-MCA fluorescence. AID 1906;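 active = inhibition above the mean of all tested compounds plus 3 SD, set per screening campaign, cut at about 17% in these data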;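 note: 0% = plate median of test compound wells and 100% = 1 µM Z-Phe-Ala-diazomethylketone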
ZTA counter – ZTA (EBV) inhibition in EBNA-1 counter-screen. ZTA-DNA binding, fluorescence polarization. actives 0.15% (n = 320,000). P03206. inhibition, % at 11 µM; in the data active = inhibition above about 33%
Target sequence (P03206 whole entry, looked up): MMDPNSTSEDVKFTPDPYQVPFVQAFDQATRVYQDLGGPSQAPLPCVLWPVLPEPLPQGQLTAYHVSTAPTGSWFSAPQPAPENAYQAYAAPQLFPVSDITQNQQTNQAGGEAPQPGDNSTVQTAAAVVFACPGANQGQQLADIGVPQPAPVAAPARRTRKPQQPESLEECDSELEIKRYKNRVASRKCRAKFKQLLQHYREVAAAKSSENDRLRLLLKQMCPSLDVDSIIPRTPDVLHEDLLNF
Starred values were filed as active, the others as inactive; . = no result shown; + = active, no number. This is a sample that favours compounds with a hit; in the whole collection about 1.4% have one here.

SMILES	NS3 helicase inh	EBNA-1 inhibitor	CTSL1 counter	ZTA counter
CCCCCC(=O)Nc1cc(N(C)C)nc2ccccc12	-13	2	2	-3
CCOC(=O)c1ccc(N/C=C\C(=O)c2cccc(OC)c2)cc1	0	-3	0	-1
FC(F)(F)c1cc(-c2ccco2)nc(NCc2ccccc2)n1	21	1	4	6
CCOc1cc(/C=C/C(=O)NCCc2ccc(S(N)(=O)=O)cc2)ccc1OCC(C)C	10	4	19*	-6
COc1ccc(C(=O)C(OC(=O)CNC(=O)c2ccco2)c2ccccc2)cc1 (centres undefined)	-1	4	33*	11
O=C1C(Cl)=C(Nc2ccccc2O)C(=O)N1c1ccccc1	11	0	73*	9
CCn1c(CSc2nnc(-c3cccnc3)n2-c2ccccc2C)nc2cc(C(=O)O)ccc21	-3	124*	2	+
COc1ccc(CCC(=O)Nc2ccc3c(c2)OCO3)cc1	1	-10	-3	-13
CC1C/C(=N\NC(N)=S)c2cc(Cl)ccc2S1 (centres undefined)	-10	2	68*	-8
Cc1ccc(S(=O)(=O)N2CCCCC2)cc1NC(=O)COC(=O)C1CC2C=CC1C2 (centres undefined)	1	2	-12	2
COc1cc(/C=C/C(=O)O)ccc1O	.	4	-2	3
C=CCN(C(=O)CSC1=NC(=O)CN1C(C)=O)c1nc(C)c(-c2ccccc2)s1	2	2	19*	-16
CC1C/C(=C\c2cccnc2)C(=O)/C(=C/c2cccnc2)C1 (centres undefined)	6	-8	-5	44*
Nc1ccccc1C(=O)NCC1(c2ccccc2)CCCC1	8	-13	18*	-5
COc1ccc(CCNC(=O)CS(=O)(=O)c2cn(CC(=O)N(C(C)C)C(C)C)c3ccccc23)cc1OC	0	11	17*	8
O=C(CNC(=O)C1CCCCC1)OCn1nnc2ccccc2c1=O	5	-10	56*	10
Cn1nc(C(F)(F)F)c(-c2ccccc2)c1NC(=O)c1nccnc1C(=O)O	14	-4	-2	-7
O=C(NC1CCCCC1)N1CCCCCCC1	9	-15	18*	-11
NS(=O)(=O)c1ccc(NC(=O)Cc2cccs2)cc1	2	.	.	.
Cc1noc(C)c1S(=O)(=O)N(CC(=O)O)c1ccc2c(c1)OCO2	0	-7	-2	-1
Cc1c(C(=O)O)cccc1-c1ccc(/C=C2/NC(=O)N(c3ccccc3)C2=O)o1	11	5	1	-15
N#Cc1c(C(F)(F)F)cc(-c2ccco2)nc1SCc1ccccn1	19	4	7	-8
COc1ccc(OC)c(CN(CCCN2CCOCC2)S(=O)(=O)c2ccc(NC(C)=O)cc2)c1	1	2	-2	-16
COC(=O)CCC(=O)N1CN2CN(C(=O)CCC(=O)OC)CC([N+](=O)[O-])(C2)C1	2	-9	18*	-13
O=c1[nH]c(Nc2ccccc2)cc2ccccc12	2	-13	105*	32
SMILES	NS3 helicase inh	EBNA-1 inhibitor	CTSL1 counter	ZTA counter
COc1ccc(-c2ccc(-c3nc4c(c(=O)[nH]c(=O)n4Cc4ccccc4)n3C)o2)c([N+](=O)[O-])c1	18	11	0	19
CN(Cc1ccco1)S(=O)(=O)c1nnc(NC(=O)c2ccc(F)cc2)s1	15	4	1	3
CCOc1ncccc1C(=O)Nc1cccc(S(=O)(=O)NC2=NCCC2)c1	.	.	.	7
Cc1ccc(C(=O)/C=C/c2ccc(-c3ccc(C)cc3)o2)cc1	24	-2	28*	7
Cn1c(CC(=O)NNC(=O)c2ccc(F)cc2Cl)nc2ccccc21	.	.	.	6
COc1nc(N)nc(NC(=O)c2cccs2)c1N=O	.	1	50*	-25
Cc1c(C#N)c(N)c(C(=O)c2ccccc2)n1Cc1ccccc1	-5	7	6	8
Cc1ccc(-c2cc3nc(-c4ccccc4)cc(N4CCC5(CC4)OCCO5)n3n2)cc1	-3	3	5	7
O=C(Cn1c(=S)[nH]c2ccccc2c1=O)N1CCc2ccccc2C1	10	6	1	1
Cn1c2ccccc2c2cc(C(=O)NNC(=O)CCl)sc21	14	-17	94*	0
CCO/C=C1\N=C(c2ccc(F)cc2)OC1=O	-7	1	36*	-9
CCOC(=O)c1ccccc1NC(=O)c1n[nH]c(=O)c2ccccc12	5	3	-1	-13
O=C1NC(=Nc2ccc(Cl)cc2)/C(=C/c2ccco2)S1	13	2	4	-4
Cc1ccc(C)c(OCCCC(=O)O)c1	0	-12	17*	-2
Cc1ccc(N2NC(=O)/C(=C/c3ccc(-c4ccc(Cl)c(C(=O)O)c4)o3)C2=O)cc1	33	-1	-3	-10
O=C(c1ccc(SCc2ccco2)c([N+](=O)[O-])c1)N1CCOCC1	14	-2	5	-4
COCCn1c(SCC(=O)Nc2ccc3c(c2)OCCO3)nnc1C(C)C	-2	2	-2	8
O=C(N/N=C/c1cccc(C(F)(F)F)c1)c1cc2c(s1)-c1ccccc1CC2	5	-8	3	15
Oc1oc(-c2ccccc2Br)nc1C=Nc1ccc(Br)cn1	-7	24	63*	12
CC(=O)c1cccc(-c2ccc3c(=O)[nH]c(Nc4ccccc4)cc3c2)c1	.	11	85*	-3
COc1ccc(CN2CCc3ccccc3C2)c(OC)c1	7	-1	2	7
CC(/C=N/n1c(-c2n[nH]c3c2CCC3)n[nH]c1=S)=C\c1ccco1	22	-6	2	3
O=C(COC(=O)CNC(=O)C1CCCCC1)Nc1ccc2ccccc2c1	-3	-3	27*	-16
COc1ccc2ccccc2c1/C=N/NC(=O)c1cccc(C)c1	.	-24	18*	-25
S=c1[nH]nc(CNc2cccc(Cl)c2)o1	2	6	1	7
SMILES	NS3 helicase inh	EBNA-1 inhibitor	CTSL1 counter	ZTA counter
Cc1nnc(N(Cc2ccco2)C(=O)c2cccc(C#N)c2)s1	-3	1	1	-6
O=C(NCC1CCCO1)NC1CCCCC1 (centres undefined)	-2	0	-1	-3
O=C1NC(=S)N(C(=O)c2ccc(F)cc2)/C1=C/c1ccccc1	13	-2	6	0
CCN(CC)C(=O)CSc1nc2ncccc2[nH]1	5	-2	19*	-10
COC(=O)c1ccc(NC(=O)C(=O)NCC2CCCO2)cc1 (centres undefined)	-1	-3	17*	-3
CC1CC(C)CN(C(=O)c2ccc(CNc3c(N4CCCC4)c(=O)c3=O)cc2)C1 (centres undefined)	-2	-2	-4	7
O=C(CCl)Nc1cn(-c2ccccc2)nc1-c1ccccc1	4	9	82*	13
Cc1cccc(-c2cc3nc(-c4ccccc4)cc(N4CCC5(CC4)OCCO5)n3n2)c1	-5	-5	20*	-8
C#CCOc1c(Cl)cc(/C=N/NC(N)=S)cc1OCC	9	8	80*	-12
NC(=S)N/N=C/c1ccc(-c2ccc(Cl)c(Cl)c2)o1	34	-8	23*	12

Source: PubChem
